Source: ChEMBL document CHEMBL4699407, “Isoquinoline thiosemicarbazone displays potent anticancer activity with in vivo efficacy against aggressive leukemias” (RSC Med Chem, 2020)

Legend:
MIA PaCa-2 [1] = assay: Cytotoxicity against human MIA PaCa2 cells assessed as reduction in cell viability in presence of Cu2+ incubated for 72 hrs by cell titer-glo luminescent cell viability assay; format: functional, cell-based; conditions: MIA PaCa-2, 72 h
How it was run: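 Cells were grown in DMEM or RPMI with 10% FBS, without antibiotics, at 37 °C, 20% O2, 5% CO2. Adherent lines were seeded at 500 cells/well. Serially diluted compound was given with 20 μM Cu(II) (CuCl2) for 72 h; leukemia models received pre-formed 1:1 copper complex. ATP was read by CellTiter-Glo luminescence. IC50 is relative to DMSO-treated cells.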

MIA PaCa-2 [2] = assay: Cytotoxicity against human MIA PaCa2 cells assessed as reduction in cell viability 72 hrs by cell titer-glo luminescent cell viability assay; format: functional
How it was run: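 MIAPACA2 cells in conventional medium without copper supplement got serially diluted compound for 72 h. ATP content was read by CellTiter-Glo, and IC90 (90% proliferation inhibition vs DMSO control) was calculated.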

SMILES | IC90 (MIA PaCa-2 [1]) [nM] | IC90 (MIA PaCa-2 [2]) [nM]
CNC(=S)NN=Cc1nccc2c(NC)cccc12 | 607 | 4240
CN(C)C(=S)NN=Cc1ncc(F)c2ccccc12 | 26.6 | 274
CNc1c(F)ccc2c(C=NNC(=S)N(C)C)nccc12 | 38.4 | 272
CNC(=S)N/N=C/c1nccc2cc(F)ccc12 | 233 | 
NC(=S)N/N=C/c1nccc2c(N)cccc12 | 71100 | 
NC(=S)N/N=C/c1ncc(F)c2ccccc12 | 2060 | 
CNC(=S)N/N=C/c1ncc(F)c2ccccc12 | 114 | 
CNc1cccc2c(/C=N/NC(N)=S)nccc12 | 5330 | 
CN(C)C(=S)NN=Cc1nccc2ccccc12 | 73.7 | 29600
NC(=S)N/N=C/c1nccc2cc(F)ccc12 | 2040 | 
CNC(=S)NN=Cc1nccc2c(N)cccc12 | 7080 | 11200
CNc1cccc2c(C=NNC(=S)N(C)C)ncc(F)c12 | 42.3 | 327
CNC(=S)N/N=C/c1nccc2ccccc12 | 331 | 
NC(=S)N/N=C/c1nccc2ccccc12 | 2210 | 
